The results in this text go back to ChEMBL document CHEMBL1821687, “Discovery, synthesis, and biological evaluation of novel SMN protein modulators” (J Med Chem, 2011).

Active and inactive are the calls of the source. No cut-off for these calls is given here. Some results are limits rather than exact numbers.

Test [1] concerns the target Survival motor neuron protein (Homo sapiens) (UniProt Q16637). Put plainly: Activation of SMN expressed in HEK293 cells assessed as concentration required to reach 50% of maximum luciferase signal by SMN2-promotor driven luciferase reporter gene assay. It counts as cell-based. An outline of the steps: (§1)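 HEK-293 cells stably carrying the SMN2 reporter construct, kept in DMEM with 10% FCS, glutamax, pyruvate, pen/strep and 200 µg/mL hygromycin, and assayed without hygromycin. 2,000 cells/well were plated and adhered overnight at 37 °C, 5% CO2. Compounds were added as a 7-point titration, 50 µM to 25 nM final, in 0.46% DMSO, for 30–36 h. OneGlo luminescence was normalized to 4.5 mM sodium butyrate (100%) and DMSO (0%).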
On the technique in general: A reporter such as luciferase makes a cellular process visible.

Test [2] shares this target. Put plainly: Activation of SMN expressed in HEK293 cells assessed as rate of induction by SMN2-promotor driven luciferase reporter gene assay relative to basal level. It counts as cell-based. Further details: concentration or dose not given beside the values. The method in brief: as §1

Sequence of Survival motor neuron protein (Homo sapiens) (Q16637 whole entry): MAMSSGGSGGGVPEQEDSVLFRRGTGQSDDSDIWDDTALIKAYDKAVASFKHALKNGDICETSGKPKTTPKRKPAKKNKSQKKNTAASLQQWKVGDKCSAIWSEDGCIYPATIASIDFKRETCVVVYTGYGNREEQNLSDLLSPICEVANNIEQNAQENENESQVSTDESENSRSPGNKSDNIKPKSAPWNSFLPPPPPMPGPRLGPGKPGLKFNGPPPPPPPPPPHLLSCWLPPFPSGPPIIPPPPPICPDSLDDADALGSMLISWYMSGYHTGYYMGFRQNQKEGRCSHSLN

For the compound `NC(=O)C1CCN(c2ncc(-c3ccc4c(c3)OC(F)(F)O4)s2)CC1`, the Activity in test [1] is 0.194 µM; in test [2], 598%.

As for `NC(=O)C1CCN(c2ncc(-c3ccc4c(c3)OCO4)s2)CC1`, the values for the Activity in test [1] and in test [2] were 0.049 µM and 590%, respectively.

In the case of `NC(=O)C1CCN(c2nc(-c3cccc(F)c3)cs2)CC1`, the Activity worked out at 9.72 µM in test [1] and 64% in test [2].

Consider `CN(C)c1cccc(-c2nc(N3CCC(C(N)=O)CC3)ncc2F)c1`, for which the Activity in test [1] was determined as 0.387 µM; in test [2] it was 373%.

Turning to `NC(=O)C1CCN(c2nc(-c3ccccc3Cl)cs2)CC1`, the figures for the Activity in test [1] and in test [2] were 7.72 µM and 57%, respectively.

As for `NC(=O)C1CCN(c2nccc(-c3ccc4c(c3)OCCCO4)n2)CC1`, the Activity stood at 1.54 µM in test [1] and 234% in test [2].

Take `Cc1ccc(-c2csc(N3CCC(C(N)=O)CC3)n2)cc1`: the Activity stood at 1.22 µM in test [1] and 439% in test [2].

As to `Brc1ccc(-c2csc(N3CCC(c4nnn[nH]4)CC3)n2)cc1`, the Activity in test [1] was 12.2 µM; in test [2], 67%.

`NC(=O)C1CCN(c2nc(-c3cccc(Cl)c3)cs2)CC1`: the figures for the Activity in test [1] and in test [2] were 12.2 µM and 53%, respectively.

`NC(=O)C1CCN(c2nc(-c3ccccc3[N+](=O)[O-])cs2)CC1`: the outcome in test [1] was inactive.

With `CN(C)c1ccccc1-c1csc(N2CCC(C(N)=O)CC2)n1`, the outcome in test [1] was inactive.

Take `O=C(c1ccccc1)N1CCN(c2nc(-c3ccc(Br)cc3)cs2)CC1`: the result in test [1] was inactive.

Take `COc1cc(-c2csc(N3CCC(C(N)=O)CC3)n2)cc(OC)c1OC`: the Activity came out at 19.4 µM in test [1] and 73% in test [2].

As to `NC(=O)C1CCN(c2nc(-c3ccc([N+](=O)[O-])cc3)cs2)CC1`, the Activity turned out to be 15.4 µM in test [1] and 254% in test [2].

For the compound `O=C(c1ccco1)N1CCN(c2nc(-c3ccc(Br)cc3)cs2)CC1`, the outcome in test [1] was inactive.

As to `NC(=O)C1CCN(c2ncc(Br)cn2)CC1`, the result in test [1] was inactive.

Take `NC(=O)C1CCN(c2cc(-c3ccc4c(c3)OCCCO4)ncn2)CC1`: the Activity in test [1] was found to be 7.72 µM; in test [2] it was 211%.

Consider `CN(C)c1ccc(-c2csc(N3CCC(C(N)=O)CC3)n2)cc1`, for which the Activity stood at 30.7 µM in test [1] and 64% in test [2].

Consider `NC(=O)C1CCN(c2nc(-c3cc4ccccc4o3)cs2)CC1`, for which the Activity in test [1] was 15.4 µM.

Regarding `CC(=O)NC1CCN(c2nc(-c3ccc(Br)cc3)cs2)CC1`, the results for the Activity in test [1] and in test [2] were 15.4 µM and -57%, respectively.

With `CN(C)c1cccc(-c2cc(N3CCC(C(N)=O)CC3)ncn2)c1`, the Activity in test [1] was 3.87 µM; in test [2] it was 81%.

In the case of `N#Cc1ccc(-c2csc(N3CCC(C(N)=O)CC3)n2)cc1`, the Activity was found to be 9.72 µM in test [1] and 49% in test [2].

As for `NC(=O)C1CCN(c2ncc(-c3cccc(N4CCCC4)c3)s2)CC1`, the Activity in test [1] was 0.387 µM; in test [2] it was 685%.

On to `NC(=O)C1CCN(c2nc(-c3ccccc3)cs2)CC1`, for which the Activity in test [1] came to 7.72 µM; in test [2], 167%.

Take `CC(C)Oc1ccc(-c2csc(N3CCC(C(N)=O)CC3)n2)cc1`: the Activity in test [1] was found to be 3.87 µM; in test [2], 178%.

On to `CN(C)C(=O)C1CCN(c2nc(-c3ccc(Br)cc3)cs2)CC1`, for which the Activity in test [1] came to 30.8 µM; in test [2] it was 43%.

Consider `NC(=O)C1CCN(c2ncc(Br)s2)CC1`, for which the result in test [1] was inactive.

Consider `NC(=O)C1CCN(c2ncc(-c3cccc(F)c3)s2)CC1`, for which the figures for the Activity in test [1] and in test [2] were 2.44 µM and 601%, respectively.

`NC(=O)C1CCN(c2nccc(Cl)n2)CC1`: the result in test [1] was inactive.

For the compound `O=C(NCCc1ccccc1)C1CCN(c2nc(-c3ccc(Br)cc3)cs2)CC1`, the Activity in test [1] turned out to be 6.13 µM; in test [2] it was 32%.

Turning to `NC(=O)C1CCN(c2ncc(-c3cccc(N4CCOCC4)c3)s2)CC1`, the results for the Activity in test [1] and in test [2] were 2.44 µM and 275%, respectively.

As to `Brc1ccc(-c2csc(N3CCNCC3)n2)cc1`, the Activity in test [1] was 24.4 µM; in test [2] it was -97%.

`NC(=O)C1CCN(c2ncc(-c3ccc(Br)cc3)s2)CC1`: the Activity in test [1] is 0.224 µM; in test [2], 599%.

In the case of `CC(C)Oc1cccc(-c2csc(N3CCC(C(N)=O)CC3)n2)c1`, the Activity was 0.77 µM in test [1] and 605% in test [2].

For `O=C(Nc1ccccc1)C1CCN(c2nc(-c3ccc(Br)cc3)cs2)CC1`, the Activity in test [1] amounted to 2.44 µM; in test [2], 262%.

In the case of `CCOC(=O)C1CCN(c2ncc(-c3ccc4c(c3)OCCCO4)s2)CC1`, the Activity came out at 0.031 µM in test [1] and 320% in test [2].

For the compound `NC(=O)C1CCN(c2nc(-c3cccc4sc5ccccc5c34)cs2)CC1`, the Activity came out at 30.7 µM in test [1] and 369% in test [2].

`NC(=O)C1CCN(c2nc(-c3ccc4ccccc4c3)cs2)CC1`: the Activity in test [1] worked out at 7.72 µM; in test [2], 162%.

Take `COc1ccc(-c2cnc(N3CCC(C(N)=O)CC3)s2)cc1OC`: the results for the Activity in test [1] and in test [2] were 9.72 µM and 209%, respectively.

On to `COc1ccc(-c2csc(N3CCC(C(N)=O)CC3)n2)cc1OC`, for which the Activity in test [1] is 12.2 µM; in test [2], 59%.

Take `NC(=O)C1CCN(c2nc(-c3ccc(C(F)(F)F)cc3)cs2)CC1`: the results for the Activity in test [1] and in test [2] were 2.44 µM and 386%, respectively.

On to `CCOc1ccc(-c2csc(N3CCC(C(N)=O)CC3)n2)cc1`, for which the values for the Activity in test [1] and in test [2] were 3.87 µM and 212%, respectively.

For `O=C(NCCCc1ccccc1)C1CCN(c2nc(-c3ccc(Br)cc3)cs2)CC1`, the outcome in test [1] was inactive.

In the case of `CC(=O)c1cccc(-c2csc(N3CCC(C(N)=O)CC3)n2)c1`, the Activity in test [1] was 3.87 µM; in test [2], 356%.

Regarding `NC(=O)C1CCN(c2nc(-c3cccnc3)cs2)CC1`, the result in test [1] was inactive.

`CN(C)c1cccc(-c2ccnc(N3CCC(C(N)=O)CC3)n2)c1`: the Activity worked out at 0.772 µM in test [1] and 446% in test [2].

For the compound `NC(=O)C1CCN(c2ncc(-c3ccc4c(c3)OCCO4)s2)CC1`, the results for the Activity in test [1] and in test [2] were 0.097 µM and 424%, respectively.

Consider `CN(C)c1cccc(-c2cnc(N3CCC(C(N)=O)CC3)nc2)c1`, for which the values for the Activity in test [1] and in test [2] were 0.613 µM and 236%, respectively.

As for `NC(=O)C1CCN(c2nc(-c3ccc(OC(F)(F)F)cc3)cs2)CC1`, the Activity in test [1] amounted to 3.07 µM; in test [2] it was 297%.

`Cc1cccc(-c2csc(N3CCC(C(N)=O)CC3)n2)c1`: the Activity in test [1] was found to be 30.7 µM; in test [2], 187%.

`NC(=O)C1CCN(c2nc(-c3ccc(OCc4ccccc4)cc3)cs2)CC1`: the result in test [1] was inactive.

Regarding `CC(=O)C1CCN(c2ncc(-c3ccc4c(c3)OCCCO4)s2)CC1`, the outcome in test [1] was inactive.

`Brc1ccc(-c2csc(N3CCOCC3)n2)cc1`: the outcome in test [1] was inactive.

Take `O=C(NCCCCc1ccccc1)C1CCN(c2nc(-c3ccc(Br)cc3)cs2)CC1`: the outcome in test [1] was inactive.

Take `NC(=O)C1CCN(c2nnc(-c3ccc(Br)cc3)s2)CC1`: the result in test [1] was inactive.

As for `CC(=O)Nc1ccc(-c2csc(N3CCC(C(N)=O)CC3)n2)cc1`, in test [1], the outcome was inactive.

Regarding `NC(=O)C1CCN(c2nc(-c3ccccc3C(F)(F)F)cs2)CC1`, the outcome in test [1] was inactive.

As for `Cc1cnc(N2CCC(C(N)=O)CC2)nc1-c1cccc(N(C)C)c1`, in test [1], the outcome was inactive.

Take `CS(=O)(=O)c1cccc(-c2csc(N3CCC(C(N)=O)CC3)n2)c1`: in test [1], the outcome was inactive.

Take `O=C(C1CCN(c2nc(-c3ccc(Br)cc3)cs2)CC1)N1CCNCC1`: the outcome in test [1] was inactive.

For `CS(=O)(=O)N1CCN(c2nc(-c3ccc(Br)cc3)cs2)CC1`, the outcome in test [1] was inactive.

As to `NC(=O)C1CCN(c2nc(-c3ccccc3Br)cs2)CC1`, the result in test [1] was inactive.

As for `NC(=O)C1CCN(c2nc(-c3ccc(N4CCCCC4)nc3)cs2)CC1`, the Activity in test [1] is 6.13 µM.

On to `COc1ccccc1-c1csc(N2CCC(C(N)=O)CC2)n1`, for which the result in test [1] was inactive.

For `O=C(NCc1ccccc1)C1CCN(c2nc(-c3ccc(Br)cc3)cs2)CC1`, the result in test [1] was inactive.

Regarding `NC(=O)C1CCN(c2nc(-c3cccc4ccccc34)cs2)CC1`, the result in test [1] was inactive.

Take `NC(=O)C1CCN(c2nc(-c3ccc(N)cc3)cs2)CC1`: in test [1], the result was inactive.

On to `CS(=O)(=O)c1ccccc1-c1csc(N2CCC(C(N)=O)CC2)n1`, for which the outcome in test [1] was inactive.

On to `N#Cc1ccccc1-c1csc(N2CCC(C(N)=O)CC2)n1`, for which the result in test [1] was inactive.

For `NC(=O)C1CCN(c2nc(-c3ccccc3-c3ccccc3)cs2)CC1`, the result in test [1] was inactive.

Regarding `Cc1noc(C)c1-c1csc(N2CCC(C(N)=O)CC2)n1`, the outcome in test [1] was inactive.

Regarding `NC(=O)C1CCN(c2nc(-c3cccc(C(F)(F)F)c3)cs2)CC1`, in test [1], the Activity is 3.87 µM.

Regarding `O=S(=O)(c1ccccc1)N1CCN(c2nc(-c3ccc(Br)cc3)cs2)CC1`, the outcome in test [1] was inactive.

For the compound `NC(=O)C1CCN(c2nc(-c3cccc(N)c3)cs2)CC1`, in test [1], the outcome was inactive.

On to `CS(=O)(=O)c1ccc(-c2csc(N3CCC(C(N)=O)CC3)n2)cc1`, for which the outcome in test [1] was inactive.

For `CC(C)(C)OC(=O)NC1CCN(c2nc(-c3ccc(Br)cc3)cs2)CC1`, in test [1], the result was inactive.

As to `CC(C(=O)O)c1ccc(N2Cc3ccccc3C2=O)cc1` (stereo not drawn), the Activity in test [1] was over 1 µM.

In the case of `N#Cc1cccc(-c2csc(N3CCC(C(N)=O)CC3)n2)c1`, the result in test [1] was inactive.
